According to ChEMBL document CHEMBL3872225, “Synthesis, binding assays, cytotoxic activity and docking studies of benzimidazole and benzothiophene derivatives with selective affinity for the CB2 cannabinoid receptor” (Eur J Med Chem, 2016):

Key:
Cannabinoid receptor 2 [1] = molecular target: T1, Cannabinoid receptor 2 (Homo sapiens, UniProt P34972); test: Displacement of [3H]CP-55940 from human recombinant CB2 receptor expressed in HEK293 cell membranes at 1 uM incubated for 1.5 hrs relative to control
T1 sequence (P34972 whole entry): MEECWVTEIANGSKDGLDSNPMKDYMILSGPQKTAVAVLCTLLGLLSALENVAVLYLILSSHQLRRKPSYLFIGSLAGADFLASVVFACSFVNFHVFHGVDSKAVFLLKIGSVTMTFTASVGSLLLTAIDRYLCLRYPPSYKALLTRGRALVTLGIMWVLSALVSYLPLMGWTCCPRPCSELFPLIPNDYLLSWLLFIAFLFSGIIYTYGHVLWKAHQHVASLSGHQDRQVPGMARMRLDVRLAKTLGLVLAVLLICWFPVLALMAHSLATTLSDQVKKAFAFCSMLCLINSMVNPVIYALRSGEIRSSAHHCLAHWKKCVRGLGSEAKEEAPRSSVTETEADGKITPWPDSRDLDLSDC
Summary of the method: (§1)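 Single-point screen on HEK-293 membranes overexpressing human CB1 or CB2. […] Compounds displacing more than 50% at 1 μM went on to full curves.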

[2] = Cytotoxicity against resistant human HCT116 cells assessed as reduction in cell viability measured after 72 hrs by MTT assay; assay type: functional, cell-based; conditions: HCT-116, 72 h
Summary of the method: (§2)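 Cells kept in RPMI 1640 with 5% FBS, penicillin/streptomycin, 37 °C, 5% CO2. Seeded at 10,000 cells/well, then exposed to compounds at 0.001–10 μM in 5% FBS-RPMI for 72 h at 37 °C. MTT added for 4 h, formazan dissolved overnight in 10% SDS/0.1 mM HCl, absorbance read at 570 nm. […] Etoposide as positive control.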

[3] = Cytotoxicity against human H1975-1 cells assessed as reduction in cell viability measured after 72 hrs by MTT assay; assay type: functional, cell-based; summary of the method: as §2
Homo sapiens = organism: Homo sapiens; test: Selectivity index, ratio of Ki for displacement of [3H]CP-55940 from human recombinant CB1 receptor to Ki for displacement of [3H]CP-55940 from human recombinant CB2 receptor
Summary of the method: (§3)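 Membranes from HEK-293 cells overexpressing human CB1 or CB2 incubated with increasing compound concentrations and 0.5 nM [3H]CP-55,940 at 30 °C for 1.5 h. […] Selectivity index is Ki CB1/Ki CB2.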

Cannabinoid receptor 1 = Cannabinoid receptor 1 (Homo sapiens, UniProt P21554); test: Displacement of [3H]CP-55940 from human recombinant CB1 receptor expressed in HEK293 cell membranes incubated for 1.5 hrs; summary of the method: as §3
Chain of Cannabinoid receptor 1 (P21554 whole entry): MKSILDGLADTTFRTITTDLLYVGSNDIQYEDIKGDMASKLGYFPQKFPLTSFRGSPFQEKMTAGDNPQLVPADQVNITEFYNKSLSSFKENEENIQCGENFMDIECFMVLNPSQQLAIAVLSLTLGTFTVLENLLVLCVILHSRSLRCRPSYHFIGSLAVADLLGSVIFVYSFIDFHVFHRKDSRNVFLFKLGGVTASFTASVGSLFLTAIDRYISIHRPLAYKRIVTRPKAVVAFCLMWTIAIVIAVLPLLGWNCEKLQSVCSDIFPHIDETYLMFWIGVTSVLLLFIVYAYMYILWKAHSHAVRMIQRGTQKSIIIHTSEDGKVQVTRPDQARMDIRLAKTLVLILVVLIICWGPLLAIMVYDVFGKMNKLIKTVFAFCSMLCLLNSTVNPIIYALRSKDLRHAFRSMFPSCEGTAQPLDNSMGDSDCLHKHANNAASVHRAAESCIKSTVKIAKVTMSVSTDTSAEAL

[4] = molecular target: Cannabinoid receptor 1 (CB1) (Homo sapiens, UniProt P21554); test: Displacement of [3H]CP-55940 from human recombinant CB1 receptor expressed in HEK293 cell membranes at 1 uM incubated for 1.5 hrs relative to control; conditions: probe [3H]CP-55940; summary of the method: as §1
Chain of Cannabinoid receptor 1 (CB1) (P21554 whole entry): as above

[5] = Cytotoxicity against human HL60 cells assessed as reduction in cell viability measured after 72 hrs by MTT assay; assay type: functional, cell-based; conditions: HL-60, 72 h; summary of the method: as §2
[6] = Cytotoxicity against African green monkey Vero cells assessed as reduction in cell viability measured after 72 hrs by MTT assay; assay type: toxicity, cell-based; conditions: Chlorocebus sabaeus (African green monkey); summary of the method: as §2
Cannabinoid receptor 2 [7] = molecular target: T1, Cannabinoid receptor 2; test: Displacement of [3H]CP-55940 from human recombinant CB2 receptor expressed in HEK293 cell membranes incubated for 1.5 hrs; summary of the method: as §3
[8] = Cytotoxicity against human HeLa cells assessed as reduction in cell viability measured after 72 hrs by MTT assay; assay type: functional, cell-based; summary of the method: as §2

| Compound | inhibition (Cannabinoid receptor 2 [1]) [%] | IC50 [2] [µM] | IC50 [3] [µM] | Ratio Ki (Homo sapiens) | IC50 (Cannabinoid receptor 1) [µM] | Ki (Cannabinoid receptor 1) [µM] | inhibition at 1.5 h, 1 µM [4] [%] | IC50 [5] [nM] | IC50 at 72 h [6] [µM] | IC50 (Cannabinoid receptor 2 [7]) [nM] | Ki (Cannabinoid receptor 2 [7]) [nM] | IC50 [8] [µM] |
| --- | --- | --- | --- | --- | --- | --- | --- | --- | --- | --- | --- | --- |
| O=C(c1cc2ccccc2s1)c1cccc2ccccc12 | > 50 | > 10 | > 10 | 2.7 | 4.5 | 2.7 | > 50 | 51 | > 10 | 4100 | 1000 | > 10 |
| O=C(c1cccc2ccccc12)n1c(C2CCC2)nc2ccccc21 | > 50 | > 10 | > 10 | 4.14 | 9.7 | 5.8 | > 50 | 180 | > 10 | 5500 | 1400 | > 10 |
| CCc1sc2ccccc2c1C(=O)c1cccc2ccccc12 | > 50 | > 10 | > 10 | 7.28 | 8.4 | 5.1 | > 50 | 99 | > 10 | 2900 | 700 | > 10 |
| CCCCc1nc2ccccc2n1C(=O)c1cccc2ccccc12 | > 50 | 0.56 | > 10 | 14.7 | 9.7 | 5.9 | > 50 | 105 | 4.1 | 1700 | 400 | > 10 |
| O=C(c1cccc2ccccc12)c1csc2ccccc12 | > 50 | > 10 | > 10 | > 50 | > 10 | > 10 | > 50 | 58 | > 10 | 1100 | 200 | > 10 |
| CC(C)(C)c1nc2ccccc2n1C(=O)c1cccc2ccccc12 | > 50 | > 10 | > 10 | > 125 | > 10 | > 10 | > 50 | 130 | > 10 | 300 | 80 | > 10 |
